According to ChEMBL document CHEMBL2346557 (Bioorg Med Chem, 2013):

Assays:
Canis familiaris [1] = assay: Total unbound Cmax in beagle dog at 30 mg/kg, po; assay type: ADME, organism-based, Canis lupus familiaris; design: dose 30 mg/kg, route oral; conditions: in vivo
Outline: (§1)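 Beagles (n = 3) were given an oral emulsion in 30% Labrafil. Blood was collected at 0, 5, 15 and 30 min and at 1, 2, 4, 8 and 24 h. Bioavailability was derived relative to IV dosing.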

[2] = Terminal half life in beagle dog at 30 mg/kg, po; assay type: ADME, organism-based, Canis lupus familiaris; design: dose 30 mg/kg, route oral; conditions: in vivo, read-out: beta t1/2 (converted); outline: as §1
[3] = Metabolic stability in dog liver microsomes assessed as compound remaining at 2 uM measured at 1 hr; assay type: ADME, Canis lupus familiaris, Microsome; conditions: read-out: Stability
Outline: (§2)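 Liver microsomes (human, or male monkey, dog, rat or mouse) at 0.5 mg/mL final with 2 µM compound, 5 mM MgCl2 and 5 mM PBS. The reaction was started with 1 mM NADPH and run at 37 °C. Verapamil was the positive control; water replaced NADPH in the negative control. Read-out was percent parent remaining at 1 h.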

C2C12 = assay: Cytotoxicity against mouse C2C12 cells assessed as cell viability at 0.01 to 100 ug/mL after 24 hrs by MTT assay; assay type: cell-based; conditions: c2c12, 24 h
Outline: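 MTT viability run on C2C12 cells grown and treated alongside the NF-κB reporter plates, with drug at 0.01–100 µg/ml and DMSO vehicle. Viability is expressed as percent of untreated cells. A one-way repeated-measures ANOVA tested for a concentration effect.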

Rattus norvegicus [4] = assay: Oral bioavailability in Sprague-Dawley rat at 50 mg/kg; assay type: ADME, organism-based; conditions: in vivo
Outline: (§3)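 Sprague–Dawley rats (n = 3) were dosed orally with an emulsion in 30% Labrafil. Blood was sampled from 0 to 24 h (0, 5, 15, 30 min; 1, 2, 4, 8, 24 h). Bioavailability was derived against the IV arm.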

[5] = Volume of distribution at steady state in Sprague-Dawley rat at 10 mg/kg, iv; assay type: ADME, organism-based; design: dose 10 mg/kg, route intravenous; conditions: in vivo, read-out: Vdss
[6] = target: T1, Glucocorticoid receptor (Mus musculus) (UniProt P06537); assay: Induction of glucocorticoid receptor nuclear translocation in mouse C2C12 cells at 1 x 10^-5 to 1.69 x 10^-10 M by chemiluminescence assay relative to control; assay type: cell-based
T1 sequence (whole entry): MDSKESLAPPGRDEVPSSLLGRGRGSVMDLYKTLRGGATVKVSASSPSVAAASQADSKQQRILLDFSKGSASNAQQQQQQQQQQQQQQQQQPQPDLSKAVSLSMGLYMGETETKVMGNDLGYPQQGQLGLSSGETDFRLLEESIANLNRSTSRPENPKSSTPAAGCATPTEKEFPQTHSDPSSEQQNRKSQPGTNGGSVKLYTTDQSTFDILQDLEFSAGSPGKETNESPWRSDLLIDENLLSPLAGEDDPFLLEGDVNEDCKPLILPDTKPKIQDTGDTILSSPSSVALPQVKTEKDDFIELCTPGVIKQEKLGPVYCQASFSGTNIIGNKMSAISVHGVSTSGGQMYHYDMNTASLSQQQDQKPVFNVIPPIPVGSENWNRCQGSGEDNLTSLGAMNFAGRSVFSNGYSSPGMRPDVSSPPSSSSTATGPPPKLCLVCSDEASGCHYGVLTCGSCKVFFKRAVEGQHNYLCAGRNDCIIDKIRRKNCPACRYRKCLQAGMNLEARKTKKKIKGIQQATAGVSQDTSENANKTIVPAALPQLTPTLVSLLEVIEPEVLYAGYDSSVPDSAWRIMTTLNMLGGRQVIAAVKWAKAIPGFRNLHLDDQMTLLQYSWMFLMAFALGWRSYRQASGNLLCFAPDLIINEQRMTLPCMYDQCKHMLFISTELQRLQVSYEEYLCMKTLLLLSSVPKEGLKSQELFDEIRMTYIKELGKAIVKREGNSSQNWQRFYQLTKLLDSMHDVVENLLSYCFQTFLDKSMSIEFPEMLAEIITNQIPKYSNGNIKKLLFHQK
Outline: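 GR nuclear translocation measured by DiscoveRx in PathHunter cells using enzyme-fragment complementation. ProLink-tagged GR recruits a nuclear steroid receptor co-activator peptide fused to the enzyme acceptor, giving a chemiluminescent signal.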

[7] = Tmax in Sprague-Dawley rat at 50 mg/kg, po; assay type: ADME, organism-based; design: dose 50 mg/kg, route oral; conditions: in vivo; outline: as §3
[8] = Mean residence time in CD1 mouse at 10 mg/kg, iv; assay type: ADME, organism-based; design: dose 10 mg/kg, route intravenous; conditions: in vivo
Outline: (§4)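 CD1 mice (n = 3 per compound) given 10 mg/kg as a single tail-vein injection in a pH 7.0 solution of 10% ethanol plus PEG400 (some compounds also with 10% DMSO). Blood was sampled at 0, 5, 15 and 30 min and 1, 2, 4, 8 and 24 h. Parameters were derived from the plasma concentration–time profiles.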

[9] = target: Voltage-gated inwardly rectifying potassium channel KCNH2 (Homo sapiens, UniProt Q12809); assay: Inhibition of human ERG
Sequence of Voltage-gated inwardly rectifying potassium channel KCNH2 (Q12809 whole entry): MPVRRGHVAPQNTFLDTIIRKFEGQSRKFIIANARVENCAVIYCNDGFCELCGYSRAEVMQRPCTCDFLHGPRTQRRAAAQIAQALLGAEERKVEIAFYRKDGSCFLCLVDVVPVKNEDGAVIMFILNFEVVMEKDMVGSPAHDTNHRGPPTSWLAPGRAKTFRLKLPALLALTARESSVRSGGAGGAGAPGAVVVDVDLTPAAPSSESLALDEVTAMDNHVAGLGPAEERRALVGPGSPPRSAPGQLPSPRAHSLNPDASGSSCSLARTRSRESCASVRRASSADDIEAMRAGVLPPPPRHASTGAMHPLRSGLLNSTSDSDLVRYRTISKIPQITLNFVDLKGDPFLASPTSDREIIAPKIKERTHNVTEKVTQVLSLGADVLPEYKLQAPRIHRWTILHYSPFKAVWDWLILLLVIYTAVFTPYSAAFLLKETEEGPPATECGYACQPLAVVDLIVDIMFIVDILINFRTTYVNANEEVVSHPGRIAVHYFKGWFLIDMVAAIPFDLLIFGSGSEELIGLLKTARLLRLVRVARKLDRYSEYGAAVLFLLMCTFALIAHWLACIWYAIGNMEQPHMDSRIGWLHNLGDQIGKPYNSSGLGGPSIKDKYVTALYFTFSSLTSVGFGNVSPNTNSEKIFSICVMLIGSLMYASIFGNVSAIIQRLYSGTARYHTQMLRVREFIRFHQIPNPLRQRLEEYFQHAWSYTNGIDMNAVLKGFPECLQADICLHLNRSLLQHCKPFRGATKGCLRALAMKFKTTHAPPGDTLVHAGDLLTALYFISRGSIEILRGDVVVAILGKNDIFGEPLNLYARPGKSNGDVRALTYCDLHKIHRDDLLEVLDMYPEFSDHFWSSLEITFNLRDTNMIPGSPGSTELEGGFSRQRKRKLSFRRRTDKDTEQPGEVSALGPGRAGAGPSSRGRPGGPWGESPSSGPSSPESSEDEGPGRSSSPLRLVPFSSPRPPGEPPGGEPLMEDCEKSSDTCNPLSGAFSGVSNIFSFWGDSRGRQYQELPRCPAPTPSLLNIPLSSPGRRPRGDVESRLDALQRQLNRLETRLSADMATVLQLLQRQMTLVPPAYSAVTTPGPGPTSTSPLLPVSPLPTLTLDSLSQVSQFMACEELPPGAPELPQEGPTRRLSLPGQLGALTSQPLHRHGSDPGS

Cytochrome P450 3A4 = Cytochrome P450 3A4 (Homo sapiens, UniProt P08684); assay: Inhibition of CYP3A4 (unknown origin); assay type: ADME
Sequence of Cytochrome P450 3A4 (P08684 whole entry): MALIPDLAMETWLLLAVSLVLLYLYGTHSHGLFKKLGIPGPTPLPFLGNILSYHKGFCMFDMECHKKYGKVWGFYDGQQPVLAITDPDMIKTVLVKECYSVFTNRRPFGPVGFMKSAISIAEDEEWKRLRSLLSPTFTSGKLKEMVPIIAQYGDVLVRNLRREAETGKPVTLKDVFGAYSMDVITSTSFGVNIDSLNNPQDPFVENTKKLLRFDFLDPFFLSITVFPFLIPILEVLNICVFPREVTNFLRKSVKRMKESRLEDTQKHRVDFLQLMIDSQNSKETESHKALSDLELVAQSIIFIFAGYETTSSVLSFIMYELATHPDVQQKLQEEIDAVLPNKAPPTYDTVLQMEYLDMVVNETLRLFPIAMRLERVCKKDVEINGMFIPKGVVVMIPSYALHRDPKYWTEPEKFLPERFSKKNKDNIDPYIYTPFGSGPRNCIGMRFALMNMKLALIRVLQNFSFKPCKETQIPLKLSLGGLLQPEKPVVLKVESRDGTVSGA

Canis familiaris [10] = assay: Total unbound AUC (0 to infinity) in beagle dog at 30 mg/kg, po; assay type: ADME, organism-based, Canis lupus familiaris; design: dose 30 mg/kg, route oral; conditions: in vivo; outline: as §1
Canis familiaris [11] = assay: Oral bioavailability in beagle dog at 30 mg/kg; assay type: ADME, organism-based, Canis lupus familiaris; conditions: in vivo; outline: as §1
Rattus norvegicus [12] = assay: Total unbound AUC (0 to infinity) in Sprague-Dawley rat at 10 mg/kg, iv; assay type: ADME, organism-based; design: dose 10 mg/kg, route intravenous; conditions: in vivo
[13] = Metabolic stability in mouse liver microsomes assessed as compound remaining at 2 uM measured at 1 hr; assay type: ADME, Microsome; conditions: read-out: Stability; outline: as §2
Rattus norvegicus [14] = assay: Total unbound Cmax in Sprague-Dawley rat at 50 mg/kg, po; assay type: ADME, organism-based; design: dose 50 mg/kg, route oral; conditions: in vivo; outline: as §3
[15] = Metabolic stability in monkey liver microsomes assessed as compound remaining at 2 uM measured at 1 hr; assay type: ADME, Macaca mulatta, Microsome; conditions: rhesus monkey, read-out: Stability; outline: as §2
[16] = Metabolic stability in rat liver microsomes assessed as compound ramaining at 2 uM measured at 1 hr; assay type: ADME, Microsome; conditions: read-out: Stability
Outline: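 Rat liver microsomes at 0.5 mg/mL final, with 5 mM MgCl2 and 5 mM PBS. The reaction was started with 1 mM NADPH final and run at 37 °C. The negative control used water in place of NADPH; verapamil was the positive control. Read-out was % parent remaining at 1 h.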

[17] = AUClast in CD1 mouse at 50 mg/kg, po; assay type: ADME, organism-based; design: time 0 - last, dose 50 mg/kg, route oral; conditions: plasma
Outline: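 CD1 mice (n = 3 per compound) were dosed orally at 50 mg/kg as an aqueous emulsion in 30% Labrafil. Blood was drawn at 0, 5, 15 and 30 min and 1, 2, 4, 8 and 24 h. Bioavailability and other parameters were calculated from the plasma profiles and compared against the intravenous arm.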

[18] = Volume of distribution at steady state in beagle dog at 10 mg/kg, iv; assay type: ADME, organism-based, Canis lupus familiaris; design: dose 10 mg/kg, route intravenous; conditions: in vivo, read-out: Vdss
[19] = Tmax in CD1 mouse at 10 mg/kg, iv; assay type: ADME, organism-based; design: dose 10 mg/kg, route intravenous; conditions: in vivo; outline: as §4
[20] = Volume of distribution at steady state in CD1 mouse at 10 mg/kg, iv; assay type: ADME, organism-based; design: dose 10 mg/kg, route intravenous; conditions: in vivo, read-out: Vdss; outline: as §4

fCmax (Canis familiaris [1]): 814 ng/mL | half-life [2]: 2.25 h | remaining at 1 h, 2 µM [3]: 92.5% | F (Rattus norvegicus [4]): 47.8% | Vd [5]: 0.77 L/kg | Activity [6]: 80.4% | Tmax [7]: 4 h | MRT [8]: 0.667 h | IC50 (Cytochrome P450 3A4): > 50 µM | fAUC (Canis familiaris [10]): 10844 ng·h/mL | F (Canis familiaris [11]): 53.2% | fAUC (Rattus norvegicus [12]): 8339 ng·h/mL | remaining at 1 h, 2 µM [13]: 88.8% | fCmax (Rattus norvegicus [14]): 2543 ng/mL | remaining at 1 h, 2 µM [15]: 100% | remaining at 1 h, 2 µM [16]: 35.4% | AUC(0-t) [17]: 32900 ng·h/mL | Vd [18]: 1.93 L/kg | Tmax [19]: 5 min | Vd [20]: 0.757 L/kg
Compound: C[C@@H]1C[C@H]2[C@@H]3CCC4=CC(=O)C=C[C@]4(C)C3=CC[C@]2(C)[C@@]1(O)C(=O)CO [VAMOROLONE]
Activity (C2C12): Non-toxic | IC50 [9]: 20 µM
